# From ChEMBL document CHEMBL1148799, “Solid-phase synthesis and insights into structure-activity relationships of safinamide analogues as potent and selective inhibitors of type B monoamine oxidase” (J Med Chem, 2007)
# Columns and labels:
# [1] = biological target: T1, Amine oxidase [flavin-containing] A (Rattus norvegicus, UniProt P21396); test: Inhibition of rat brain mitochondria MAOA by radioenzymatic assay
# T1 sequence (P21396 whole entry): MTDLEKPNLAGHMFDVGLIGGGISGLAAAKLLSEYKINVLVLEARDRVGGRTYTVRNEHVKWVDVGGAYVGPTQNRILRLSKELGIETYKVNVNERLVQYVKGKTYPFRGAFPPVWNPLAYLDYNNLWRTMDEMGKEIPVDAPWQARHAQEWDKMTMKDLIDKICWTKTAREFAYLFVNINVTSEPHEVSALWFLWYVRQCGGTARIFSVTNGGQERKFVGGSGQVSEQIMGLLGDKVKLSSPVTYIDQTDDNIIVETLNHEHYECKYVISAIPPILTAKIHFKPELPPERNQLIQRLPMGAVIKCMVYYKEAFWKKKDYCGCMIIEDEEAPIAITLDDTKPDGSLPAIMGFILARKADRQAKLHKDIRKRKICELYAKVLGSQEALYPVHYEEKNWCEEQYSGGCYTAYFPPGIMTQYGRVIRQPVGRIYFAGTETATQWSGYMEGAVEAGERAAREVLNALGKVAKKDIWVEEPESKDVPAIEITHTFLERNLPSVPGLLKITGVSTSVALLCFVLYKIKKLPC
# Method in brief: (§1)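 Rat brain mitochondrial pellet (500 µg protein) in 0.1 M phosphate buffer, pH 7.40, preincubated 30 min at 37 °C with inhibitor (as methanesulfonate salt) or buffer. Then 5 µM ¹⁴C-5-HT for 30 min at 37 °C, stopped with HCl. Ether-extracted acidic metabolites counted by liquid scintillation. IC50 by nonlinear regression from 5–8 concentrations (10^-10–10^-5 M) in duplicate, or % inhibition at one concentration.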
# Rattus norvegicus = organism: Rattus norvegicus; test: Selectivity index, ratio of IC50 for rat brain mitochondria MAOA to IC50 for rat brain mitochondria MAOB
# Method in brief: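 IC50(MAO-A)/IC50(MAO-B). Both come from radioenzymatic assays on rat brain mitochondria after 30 min inhibitor preincubation at 37 °C, pH 7.40. MAO-A used 5 µM ¹⁴C-5-HT for 30 min; MAO-B used 0.5 µM ¹⁴C-PEA for 10 min. IC50s from nonlinear regression of duplicate 5–8-point curves.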
# [2] = biological target: T2, Amine oxidase [flavin-containing] B (Rattus norvegicus, UniProt P19643); test: Inhibition of rat brain mitochondria MAOB by radioenzymatic assay
# T2 sequence (P19643 whole entry): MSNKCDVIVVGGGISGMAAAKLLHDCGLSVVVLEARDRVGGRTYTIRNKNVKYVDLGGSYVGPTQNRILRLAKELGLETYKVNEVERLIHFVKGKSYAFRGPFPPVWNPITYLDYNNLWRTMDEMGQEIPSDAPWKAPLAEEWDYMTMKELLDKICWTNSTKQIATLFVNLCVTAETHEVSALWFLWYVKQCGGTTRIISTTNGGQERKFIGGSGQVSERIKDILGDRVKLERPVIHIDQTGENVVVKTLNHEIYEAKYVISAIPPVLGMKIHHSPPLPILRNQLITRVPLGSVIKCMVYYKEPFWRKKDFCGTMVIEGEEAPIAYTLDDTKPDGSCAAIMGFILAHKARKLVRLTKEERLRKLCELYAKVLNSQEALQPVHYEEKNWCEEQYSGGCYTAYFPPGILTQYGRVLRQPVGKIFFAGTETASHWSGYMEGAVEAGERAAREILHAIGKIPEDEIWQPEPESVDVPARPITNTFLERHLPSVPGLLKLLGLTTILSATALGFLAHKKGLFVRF
# Method in brief: as §1, with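 “Then 0.5” for “Then 5”, “µM ¹⁴C-PEA” for “µM ¹⁴C-5-HT”, “for 10” for “for 30”, “with perchloric acid. Toluene-extracted” for “with HCl. Ether-extracted acidic”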
# [3] = biological target: T2, Amine oxidase [flavin-containing] B; test: Inhibition of rat brain mitochondria MAOB at 10 uM by radioenzymatic assay
# Method in brief: as §1, with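 “Then 0.5” for “Then 5”, “µM ¹⁴C-PEA” for “µM ¹⁴C-5-HT”, “for 10” for “for 30”, “with perchloric acid. Toluene-extracted” for “with HCl. Ether-extracted acidic”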
# [4] = biological target: T1, Amine oxidase [flavin-containing] A; test: Inhibition of rat brain mitochondria MAOA at 100 uM by radioenzymatic assay; method in brief: as §1
Compound,IC50 [1] [µM],Selectivity index (Rattus norvegicus),IC50 [2] [µM],inhibition at 10 µM [3] [%],inhibition at 100 µM [4] [%]
C[C@@H](C(N)=O)N1CCc2cc(OCc3cccc(F)c3)ccc2C1,45,188,0.24,–,–
C[C@H](NCc1ccc(OCc2ccccc2)cc1)C(N)=O,101,388,0.26,–,–
NC(=O)[C@@H](NCc1ccc(OCc2ccc(Cl)cc2)cc1)c1ccccc1,–,–,–,34,27
NC(=O)CNCc1ccc(OCc2ccc([N+](=O)[O-])cc2)cc1,21.2,2.3,9.1,–,–
C[C@@H](NCc1ccc(OCc2cccc(Cl)c2)cc1)C(N)=O,72,90,0.8,–,–
C[C@@H](NCc1ccc(OCc2cccc(F)c2)cc1)C(N)=O,42,–,–,–,–
NC(=O)[C@H](CO)NCc1ccc(OCc2cccc(F)c2)cc1,100,714,–,–,–
NC(=O)CNCc1ccc(OCc2ccccc2)cc1,8.5,2.7,3.15,–,–
NC(=O)[C@@H](NCc1ccc(OCc2ccc([N+](=O)[O-])cc2)cc1)c1ccccc1,–,–,–,4,16
NC(=O)[C@H](CO)NCc1ccc(OCc2cccc(Cl)c2)cc1,–,1970,0.043,–,–
C[C@H](C(N)=O)N1CCc2cc(OCc3cccc(F)c3)ccc2C1,50,2940,0.017,–,–
NC(=O)CNCc1ccc(OCc2cccc(F)c2)cc1,13.6,6.1,2.24,–,–
NC(=O)CNCc1ccc(OCc2ccc(Cl)cc2)cc1,12.4,1.7,7.1,–,–
C[C@H](NCc1ccc(OCc2ccc(Cl)cc2)cc1)C(N)=O,–,–,2.2,–,37
NC(=O)[C@H](CO)NCc1ccc(OCc2ccc([N+](=O)[O-])cc2)cc1,–,–,7.01,–,38
NC(=O)[C@@H](NCc1ccc(OCc2ccccc2)cc1)c1ccccc1,–,–,73.8,–,35
NC(=O)[C@@H](NCc1ccc(OCc2cccc(Cl)c2)cc1)c1ccccc1,–,–,10.1,–,33
NC(=O)[C@@H](NCc1ccc(OCc2cccc(F)c2)cc1)c1ccccc1,34,3.4,10,–,–
C[C@H](NCc1ccc(OCc2cccc(Cl)c2)cc1)C(N)=O,–,3460,0.033,–,–
NC(=O)[C@H](CO)NCc1ccc(OCc2ccccc2)cc1,90,220,0.41,–,–
NC(=O)[C@H](CO)NCc1ccc(OCc2ccc(Cl)cc2)cc1,–,–,1.1,–,47
NC(=O)CNCc1ccc(OCc2cccc(Cl)c2)cc1,37,109,0.34,–,–
NC(=O)[C@@H](CO)NCc1ccc(OCc2cccc(Cl)c2)cc1,100,909,–,–,–
C[C@H](NCc1ccc(OCc2ccc([N+](=O)[O-])cc2)cc1)C(N)=O,–,–,–,37,22
